Experimental data collected from several papers.
Lines come from different studies, so protocols differ.
ADRA1A: Alpha-1A adrenergic receptor (ADRA1A, Homo sapiens, UniProt P35348)
SQLE: Squalene monooxygenase (SQLE, Homo sapiens, UniProt Q14534)
Tspo: Translocator protein (Tspo, Rattus norvegicus, UniProt P16257)

Cc1cc(Oc2ncccc2CN2CCN(CCc3ccccc3)CC2)ccc1-c1c(C)c(=O)[nH]c(=O)n1C — Ki (ADRA1A; ligand displacement, radioligand): 0.296 µM
O=c1cc(-c2ccc(O)cc2)oc2cc(O[C@@H]3O[C@H](CO)[C@@H](O)[C@H](O)[C@H]3O)cc(O)c12 — Ki (SQLE; enzyme activity, inhibitor): 0.66 µM
Cc1cc(Oc2ncccc2CN2CCN(c3ccccc3[N+](=O)[O-])CC2)ccc1-c1c(C)c(=O)[nH]c(=O)n1C — Ki (ADRA1A; ligand displacement, radioligand): 1.98 µM
C=CC(=O)N1C[C@H](Nc2ncnc3[nH]ccc23)CC[C@@H]1C — Ki (Solute carrier family 22 member 6 (SLC22A6, Homo sapiens, UniProt Q4U2R8); transporter uptake, inhibitor; HEK293; pH 7.4): 156 µM
CCN(CC)C(C)CN1c2ccccc2Sc2ccccc21 (stereo not shown) — Ki (SQLE; enzyme activity, inhibitor): 0.65 µM
COc1cc2c3c(c1OC)-c1c(OC)ccc(-c4ccc(C#N)cc4)c1CC3N(C)CC2 (stereo not shown) — Ki (ADRA1A; cell-free assay, radioligand): 0.322 µM
COc1cc(O)c2c(c1)oc(=O)c1c3cc(O)c(O)cc3oc21 — Ki (Alpha-glucosidase MAL12 (MAL12, Saccharomyces cerevisiae S288c, UniProt P53341); enzyme activity, inhibitor): 30 µM
OC[C@@]12C[C@@H]1[C@@H](n1cnc3c(NC(C4CCC4)C4CCC4)nc(C#Cc4ccc(Cl)s4)nc31)[C@H](O)[C@@H]2O — Ki (Tspo; cell-free assay, radioligand): 0.67 µM
COc1cc2c3c(c1OC)-c1c(OC)ccc(N4CCOCC4)c1CC3N(C)CC2 (stereo not shown) — Ki (ADRA1A; cell-free assay, radioligand): 0.643 µM
COc1cc(C2Oc3cc([C@H]4Oc5cc(O)cc(O)c5C(=O)[C@@H]4O)ccc3OC2CO)ccc1O (stereo partly shown) — Ki (SQLE; enzyme activity, inhibitor): 1.42 µM
COc1ccc(Cl)cc1N1CCN(Cc2cccnc2Oc2ccc(-c3c(C)c(=O)[nH]c(=O)n3C)c(C)c2)CC1 — Ki (ADRA1A; ligand displacement, radioligand): 0.353 µM
O=C[C@H](O)[C@@H](O)[C@H](O)[C@H](O)COP(=O)(O)O — Ki (Hexokinase HKDC1 (Homo sapiens, UniProt Q2TB90); enzyme activity, inhibitor; pH 8): 3400 µM
Cc1cc(Oc2ncccc2CN2CCN(c3cccc(Cl)c3Cl)CC2)ccc1-c1c(C)c(=O)[nH]c(=O)n1C — Ki (ADRA1A; ligand displacement, radioligand): 1.93 µM
N#Cc1ccc2c(c1)N(CCCN1CCC(O)CC1)c1ccccc1S2 — Ki (SQLE; enzyme activity, inhibitor): 0.69 µM
CCOC(=O)[C@@]12C[C@@H]1[C@@H](n1cnc3c(NCc4cccc(Cl)c4)nc(C#Cc4ccc(Cl)s4)nc31)[C@H](O)[C@@H]2O — Ki (Tspo; cell-free assay, radioligand): 0.51 µM
Cc1cc(Oc2ncccc2CN2CCN(c3ccccc3Cl)CC2)ccc1-c1c(C)c(=O)[nH]c(=O)n1C — Ki (ADRA1A; ligand displacement, radioligand): 0.93 µM
